Data: ChEMBL document CHEMBL3992541, “Combined treatment with zingerone and its novel derivative synergistically inhibits TGF-β1 induced epithelial-mesenchymal transition, migration and invasion of human hepatocellular carcinoma cells” (2017)
Calls of active or inactive are those of the source. No cut-off for these calls is given here.

What was measured:
[1] = tested on: SNU-182; experiment: Inhibition of TGFbeta1-induced epithelial-mesenchymal transition in human SNU182 cells assessed as reduction in MMP9 mRNA expression at 40 uM preincubated for 2 hrs followed by TGFbeta1 addition measured after 48 hrs by qRT-PCR method; assay type: functional, cell-based
Method in brief: (§1)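 SNU182 cells pretreated 2 h with single agents (12.5 or 40 µM) or the mixture (20 or 40 µM), then TGF-β 5 ng/ml for 48 h. MMP-2 and MMP-9 mRNA measured by RT-PCR with densitometry and by qRT-PCR, fold change by the 2^-ΔΔCt method. Mean±SD of triplicates.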

[2] = biological target: T1, NF-kappa-B inhibitor alpha (Homo sapiens) (UniProt P25963); experiment: Inhibition of TGFbeta1-induced IkB-alpha phosphorylation in human SNU182 cells at 20 to 40 uM preincubated for 2 hrs followed by TGFbeta1 addition measured after 120 mins in presence of (E)-1-(9-Ethyl-9H-carbazol-3-yl)-5-(4-hydroxy-3-methoxyphenyl)pent-1-en-3-one by Western blot method; assay type: cell-based
T1 sequence (whole entry): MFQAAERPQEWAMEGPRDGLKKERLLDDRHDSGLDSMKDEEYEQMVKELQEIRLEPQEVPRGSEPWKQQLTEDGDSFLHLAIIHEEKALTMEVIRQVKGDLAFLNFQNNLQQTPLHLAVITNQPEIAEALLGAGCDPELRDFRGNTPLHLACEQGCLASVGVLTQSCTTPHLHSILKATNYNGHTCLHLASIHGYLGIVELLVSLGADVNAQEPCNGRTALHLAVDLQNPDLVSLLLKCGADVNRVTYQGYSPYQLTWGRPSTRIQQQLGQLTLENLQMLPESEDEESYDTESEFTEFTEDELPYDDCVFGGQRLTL
Method in brief: (§2)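 SNU182 cells pretreated with the mixture (20 and 40 µM) for 2 h, then exposed to TGF-β1 for 120 min. IκB protein assessed by Western blot, with GAPDH loading control.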

[3] = tested on: SNU-182; experiment: Growth inhibition of human SNU182 cells at <50 uM after 48 hrs by CCK8 assay; assay type: functional, cell-based
[4] = tested on: SNU-182; experiment: Inhibition of TGFbeta1-induced epithelial-mesenchymal transition in human SNU182 cells assessed as reduction in downregulation of E-cadherin expression at 40 uM preincubated for 2 hrs followed by TGFbeta1 addition measured after 48 hrs by Western blot method; assay type: functional, cell-based
Method in brief: (§3)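 SNU182 cells pretreated 2 h with single agents (12.5 or 40 µM) or the mixture (20 and 40 µM), then stimulated with TGF-β1 5 ng/ml for 48 h. E-cadherin and Snail protein detected by Western blot, with GAPDH as loading control.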

[5] = tested on: SNU-182; experiment: Inhibition of TGFbeta1-induced epithelial-mesenchymal transition in human SNU182 cells assessed as reduction in mesenchymal phenotype preincubated for 2 hrs followed by TGFbeta1 addition measured after 48 hrs in presence of (E)-1-(9-Ethyl-9H-carbazol-3-yl)-5-(4-hydroxy-3-methoxyphenyl)pent-1-en-3-one; assay type: functional, cell-based
Method in brief: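 Cells preincubated 2 h in serum-free medium with the mixture (20 and 40 µM), then treated with TGF-β1 5 ng/ml for 48 h. Morphology (spindle-like, elongated shape, scattering) assessed by microscopy.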

[6] = tested on: SNU-182; experiment: Inhibition of TGFbeta1-induced migration in human SNU182 cells at 40 uM measured after 48 hrs in presence of (E)-1-(9-Ethyl-9H-carbazol-3-yl)-5-(4-hydroxy-3-methoxyphenyl)pent-1-en-3-one by wound healing assay; assay type: functional, cell-based
Method in brief: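 Wound healing: SNU182 monolayers at about 90% confluence scratched with a pipette tip and washed. Medium with TGF-β1, with or without 40 µM mixture, then added. Wound imaged at 0 and 48 h; relative motility from cell surface area. Mean±SD of triplicates.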

[7] = biological target: T2, Mitogen-activated protein kinase; ERK1/ERK2 (Homo sapiens) (UniProt P27361+P28482); experiment: Inhibition of TGFbeta1-induced p44/42 MAPK phosphorylation in human SNU182 cells measured after 48 hrs in presence of (E)-1-(9-Ethyl-9H-carbazol-3-yl)-5-(4-hydroxy-3-methoxyphenyl)pent-1-en-3-one by Western blot method; assay type: cell-based
Method in brief: (§4)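 SNU182 cells incubated 48 h with TGF-β1 5 ng/ml alone or together with the mixture at 20 and 40 µM, then lysed. Phospho-p42/44 MAPK detected by Western blot, with total p42/44 MAPK as loading control.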

[8] = tested on: SNU-182; experiment: Growth inhibition of human SNU182 cells at <50 uM in presence of (E)-1-(9-Ethyl-9H-carbazol-3-yl)-5-(4-hydroxy-3-methoxyphenyl)pent-1-en-3-one after 48 hrs by CCK8 assay; assay type: functional, cell-based
[9] = biological target: Mothers against decapentaplegic homolog 2 (Homo sapiens) (UniProt Q15796); experiment: Inhibition of TGFbeta1-induced SMAD2 phosphorylation in human SNU182 cells at 20 to 40 uM preincubated for 2 hrs followed by TGFbeta1 addition measured after 48 hrs in presence of (E)-1-(9-Ethyl-9H-carbazol-3-yl)-5-(4-hydroxy-3-methoxyphenyl)pent-1-en-3-one by Western blot method; assay type: cell-based
Method in brief: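 SNU182 cells given the mixture (20 and 40 µM) for 2 h, then TGF-β1 5 ng/ml for 48 h. Smad2/3 phosphorylation by Western blot, with total Smad2/3 as loading control.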

[10] = tested on: SNU-182; experiment: Inhibition of TGFbeta1-induced epithelial-mesenchymal transition in human SNU182 cells assessed as reduction in MMP9 mRNA expression at 12.5 uM preincubated for 2 hrs followed by TGFbeta1 addition measured after 48 hrs by qRT-PCR method; assay type: functional, cell-based; method in brief: as §1
[11] = tested on: SNU-182; experiment: Inhibition of TGFbeta1-induced epithelial-mesenchymal transition in human SNU182 cells assessed as reduction in MMP9 mRNA expression preincubated for 2 hrs followed by TGFbeta1 addition measured after 48 hrs in presence of zingerone by qRT-PCR method; assay type: functional, cell-based; method in brief: as §1
[12] = tested on: SNU-182; experiment: Inhibition of TGFbeta1-induced epithelial-mesenchymal transition in human SNU182 cells assessed as reduction in upregulation of Snail expression at 12.5 uM preincubated for 2 hrs followed by TGFbeta1 addition measured after 48 hrs by Western blot method; assay type: functional, cell-based; method in brief: as §3
[13] = biological target: T2, Mitogen-activated protein kinase; ERK1/ERK2 (Homo sapiens); experiment: Inhibition of TGFbeta1-induced p44/42 MAPK phosphorylation in human SNU182 cells measured after 48 hrs in presence of zingerone by Western blot method; assay type: cell-based; method in brief: as §4
[14] = tested on: SNU-182; experiment: Growth inhibition of human SNU182 cells assessed as cell survival at 12.5 uM after 48 hrs by CCK8 assay relative to control; assay type: functional; conditions: SNU-182, 48 h, read-out: Survival
Method in brief: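 SNU182 human hepatocellular carcinoma cells were exposed to compound at 6.25, 12.5, 25, 50 and 100 µM in serum-free DMEM for 48 h. Viability was read by CCK-8, where WST-8 is reduced by cellular dehydrogenases to a soluble formazan, and expressed as survival relative to vehicle control. Values are mean±SD of triplicates.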

[15] = biological target: T1, NF-kappa-B inhibitor alpha (Homo sapiens); experiment: Inhibition of TGFbeta1-induced IkB-alpha phosphorylation in human SNU182 cells at 20 to 40 uM preincubated for 2 hrs followed by TGFbeta1 addition measured after 120 mins in presence of zingerone by Western blot method; assay type: cell-based; method in brief: as §2
[16] = tested on: SNU-182; experiment: Inhibition of TGFbeta1-induced epithelial-mesenchymal transition in human SNU182 cells assessed as reduction in downregulation of E-cadherin expression at 12.5 uM preincubated for 2 hrs followed by TGFbeta1 addition measured after 48 hrs by Western blot method; assay type: functional, cell-based; method in brief: as §3

T2 sequence (P27361 whole entry, looked up): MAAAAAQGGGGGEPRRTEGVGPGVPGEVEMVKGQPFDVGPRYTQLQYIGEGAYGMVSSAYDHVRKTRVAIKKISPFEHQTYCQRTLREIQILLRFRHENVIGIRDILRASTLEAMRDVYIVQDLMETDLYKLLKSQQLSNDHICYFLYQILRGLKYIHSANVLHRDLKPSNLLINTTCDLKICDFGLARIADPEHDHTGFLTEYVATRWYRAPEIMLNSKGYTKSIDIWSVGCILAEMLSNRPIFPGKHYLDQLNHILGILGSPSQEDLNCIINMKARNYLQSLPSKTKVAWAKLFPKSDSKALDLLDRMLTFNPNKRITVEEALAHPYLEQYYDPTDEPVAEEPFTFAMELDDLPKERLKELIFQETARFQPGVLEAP
T2 sequence (P28482 whole entry, looked up): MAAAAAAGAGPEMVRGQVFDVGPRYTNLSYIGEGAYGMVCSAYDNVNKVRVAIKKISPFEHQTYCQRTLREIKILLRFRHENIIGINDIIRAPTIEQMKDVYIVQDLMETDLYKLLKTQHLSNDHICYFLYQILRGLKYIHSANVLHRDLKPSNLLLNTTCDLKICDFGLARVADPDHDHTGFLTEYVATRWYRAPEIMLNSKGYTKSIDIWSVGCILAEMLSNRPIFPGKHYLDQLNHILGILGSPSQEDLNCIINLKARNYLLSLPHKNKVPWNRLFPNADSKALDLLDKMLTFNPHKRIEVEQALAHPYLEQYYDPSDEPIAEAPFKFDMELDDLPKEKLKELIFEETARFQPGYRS
Mothers against decapentaplegic homolog 2 (Homo sapiens), sequence (Q15796 whole entry): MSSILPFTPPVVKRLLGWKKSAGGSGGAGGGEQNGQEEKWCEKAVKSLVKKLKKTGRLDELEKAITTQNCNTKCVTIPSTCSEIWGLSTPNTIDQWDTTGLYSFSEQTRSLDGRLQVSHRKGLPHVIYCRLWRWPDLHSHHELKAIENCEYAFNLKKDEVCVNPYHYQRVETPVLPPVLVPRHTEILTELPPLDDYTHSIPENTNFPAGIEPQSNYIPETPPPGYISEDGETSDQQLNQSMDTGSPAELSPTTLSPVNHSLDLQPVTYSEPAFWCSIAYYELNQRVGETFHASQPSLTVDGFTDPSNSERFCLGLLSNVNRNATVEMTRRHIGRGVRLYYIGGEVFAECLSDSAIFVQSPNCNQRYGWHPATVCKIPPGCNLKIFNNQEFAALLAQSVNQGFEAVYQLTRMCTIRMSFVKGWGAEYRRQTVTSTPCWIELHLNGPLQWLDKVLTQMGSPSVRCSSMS

inhibition [2] | inhibition [7] | inhibition [9] | Structure (SMILES) | inhibition [1] | growth inhibition (GI) [3] | inhibition [4] | inhibition [5] | inhibition [6] | growth inhibition (GI) [8] | inhibition [10] | inhibition [11] | inhibition [12] | inhibition [13] | viability at 12.5 µM [14] [%] | inhibition [15] | inhibition [16]
Active | Dose-dependent effect | Active | COc1cc(CCC(C)=O)ccc1O | inactive | inactive | inactive | Dose-dependent effect | Active | inactive | – | – | – | – | – | – | –
– | – | – | CCn1c2ccccc2c2cc(/C=C/C(=O)CCc3ccc(O)c(OC)c3)ccc21 | – | – | – | – | – | – | inactive | Dose-dependent effect | inactive | Dose-dependent effect | > 90 | Active | inactive
